Experimental data collected from several papers.
Protocols differ between the studies behind these lines.
Read-out: cell growth or viability

Oc1c(I)cc(Cl)c2cccnc12 — IC50 (L02; MTT; 48 h): 79 µM
CO[C@H]1/C=C\C=C(/C)C(=O)NC2=C(c3ccccc3)C(=O)C(NCCN(C)C)=C(C[C@@H](C)C[C@H](OC)[C@H](O)[C@@H](C)/C=C(\C)[C@@H]1OC(N)=O)C2=O — IC50 (ARPE-19; MTT): 8.2 µM
COCCCOc1ccnc(COc2ccc(NC(=O)Nc3ccc(Cl)c(C(F)(F)F)c3)cc2)c1C — IC50 (L02; MTT; 72 h): > 100 µM
c1ccc(-c2ccccn2)nc1 — IC50 (L02; MTT; 48 h): > 50 µM
COCCCOc1ccnc(COc2ccc(NC(=O)Nc3cccc(C(F)(F)F)c3)cc2)c1C — IC50 (L02; MTT; 72 h): > 100 µM
Cc1ccc2c(Br)cc(Br)c(O)c2n1 — IC50 (L02; MTT; 48 h): > 100 µM
COc1c(C)cnc(COc2ccc(NC(=O)Nc3ccc(F)cc3)cc2)c1C — IC50 (L02; MTT; 72 h): > 100 µM
CCOc1cc(OCC)cc(C(=O)O[C@@H]2CN3Cc4c(cc5c(c4OC)OCO5)[C@@]24C=C[C@H](OC)C[C@@H]34)c1 — IC50 (PANC-1; WST-1): 8.3 µM
Cc1cc(Oc2ccc(NC(=O)c3sc(-c4cccnc4)nc3C)cc2)n2ncnc2n1 — IC50 (L02; MTT): > 50 µM
C=CCNC1=C2C[C@@H](C)C[C@H](OC)[C@H](O)[C@@H](C)/C=C(\C)[C@H](OC(N)=O)[C@@H](OC)/C=C\C=C(/C)C(=O)NC(=CC1=O)C2=O — IC50 (ARPE-19; MTT): 1 µM
COc1cc2nccc(Oc3ccc(NC(=O)C4(C(=O)Nc5ccc(F)cc5)CC4)cc3)c2cc1OC — IC50 (OCI-AML-3; trypan blue; 72 h): > 9 µM
COc1cc2c(Oc3ccc(NC(=O)C4(C(=O)Nc5ccc(F)cc5)CC4)cc3F)ccnc2cc1OCCCN1CCOCC1 — IC50 (L02; MTT): > 50 µM
N[C@@H](CC(=O)N1CCN(C(c2ccc(F)cc2)c2ccc(F)cc2)CC1)C(=O)N1Cc2ccccc2C1 — IC50 (OCI-AML2; ATP luminescence; 48 h): 1.41 µM
Cc1cc(Oc2ccc(NC(=O)c3sc(-c4ccccc4)nc3C)cc2F)c2nncn2n1 — IC50 (L02; MTT): > 50 µM
CC[C@@H](C)[C@H](N)C(=O)N1Cc2ccccc2C1 — IC50 (OCI-AML2; ATP luminescence; 48 h): 1.44 µM
C#CCSc1nc(Sc2nnnn2-c2ccccc2)c2nnn(Cc3ccc(OC)cc3)c2n1 — IC50 (OCI-AML-3; MTS; 6 days): 4.72 µM
C#Cc1cccc(Nc2ncnc3cc(OCCOC)c(OCCOC)cc23)c1 — IC50 (PANC-1; MTT): 0.05 µM
O=C(N/N=C/c1c(O)ccc2ccccc12)c1cc(-c2ccc3ccccc3c2)n[nH]1 — IC50 (WM-115; MTS; 48 h): 5.6 µM
Cc1cnc(-c2ccc(-c3ccc(NC(=O)Nc4c(F)cc(F)cc4F)cc3F)c3c2C(=O)NC3)[nH]1 — IC50 (OCI-AML-3): 0.0118 µM
COc1c(C)cnc(COc2ccc(NC(=O)Nc3cc(F)cc(F)c3)cc2)c1C — IC50 (L02; MTT; 72 h): > 100 µM
Cc1cc(Oc2ccc(NC(=O)c3sc(-c4ccncc4)nc3C)cc2F)c2nncn2n1 — IC50 (L02; MTT): > 50 µM
Nc1ncc(-c2cnn(C3CCNCC3)c2)cc1-c1nnc(CC2CC2)o1 — IC50 (OCI-AML-3; trypan blue; 72 h): 0.479 µM
Cc1cc(Oc2ccc(NC(=O)c3sc(-c4ccccc4)nc3C)cc2F)n2ncnc2n1 — IC50 (L02; MTT): > 50 µM
COc1cc(-c2ncn(/C=C\C(=O)OC(C)C)n2)cc(C(F)(F)F)c1 — IC50 (OCI-AML-3; 72 h): 0.112 µM
COc1ccnc(COc2ccc(NC(=O)Nc3ccc(Cl)c(C(F)(F)F)c3)cc2)c1OC — IC50 (L02; MTT; 72 h): > 100 µM
CC(=O)c1cccc(/N=N/c2cc(/C=C/C(=O)O)ccc2O)c1 — IC50 (PANC-1; MTT): > 50 µM
CCN1CCN(c2ccc(Nc3cc(N(C)C(=O)Nc4c(Cl)c(OC)cc(OC)c4Cl)ncn3)cc2)CC1 — IC50 (Li-7; ATP luminescence; 96 h): > 1 µM
Cc1c(OCC(F)(F)F)ccnc1COc1ccc(NC(=O)Nc2ccc(F)cc2)cc1 — IC50 (L02; MTT; 72 h): > 100 µM
CC[C@]1(O)C[C@H]2CN(CCc3c([nH]c4ccccc34)[C@@](C(=O)OC)(c3cc4c(cc3OC)N(C=O)[C@H]3[C@@](O)(C(=O)OC)[C@H](OC(C)=O)[C@]5(CC)C=CCN6CC[C@]43[C@@H]65)C2)C1 — IC50 (NALM-6; MTT; 48 h): 0.00087 µM
Cc1cc(Oc2ccc(NC(=O)c3sc(-c4ccccc4)nc3C)cc2)c2nncn2n1 — IC50 (L02; MTT): > 50 µM
Cc1ccc(S(=O)(=O)OCC(=O)Nc2ccc(C(=O)O)c(O)c2)cc1 — IC50 (OCI-AML2): 112 µM
COc1ccnc(COc2ccc(NC(=O)Nc3cc(F)cc(F)c3)cc2)c1OC — IC50 (L02; MTT; 72 h): > 100 µM
Oc1ccc(Nc2nc(-c3ccc(Cl)cc3)cs2)cc1 — IC50 (WM-115; MTS; 24 h): 38.9 µM
Cc1c(OCC(F)(F)F)ccnc1COc1ccc(NC(=O)Nc2cccc(C(F)(F)F)c2)cc1 — IC50 (L02; MTT; 72 h): > 100 µM
CO[C@H]1/C=C\C=C(/C)C(=O)NC2=CC(=O)C(NCCN(C)C)=C(C[C@@H](C)C[C@H](OC)[C@H](O)[C@@H](C)/C=C(\C)[C@@H]1OC(N)=O)C2=O — IC50 (ARPE-19; MTT): 0.15 µM
